Data: ChEMBL document CHEMBL4732226, “Discovery of a potent G-protein-coupled receptor 119 agonist for the treatment of type 2 diabetes” (Bioorg Med Chem, 2021)
Active and inactive are the calls of the source. The rule behind the calls is not given here.

Legend:
[1] = Toxicity in male Wistar rat assessed as ratio of liver to body weight at 400 mg/kg, po after 28 days (reference value: 3.142 +/- 0.231); format: organism-based; settings: in vivo, 672 h, time 28 day
[2] = AUC(0 to infinity) in Beagle dog at 10 mg/kg, po up to 24 hrs; format: ADME, organism-based, Canis lupus familiaris; design: route oral, dose 10 mg/kg, time <=24; settings: in vivo
Procedure, shortened: (§1)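 Single oral dose at 10 mg/kg given to male Wistar rats and to Beagle dogs; bioavailability also determined in both species.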

[3] = Toxicity in female Wistar rat assessed as ratio of heart to body weight at 100 mg/kg, po after 28 days (reference value: 0.38 +/- 0.037); format: organism-based; settings: in vivo, 672 h, time 28 day
[4] = Toxicity in male Wistar rat assessed as ratio of liver to body weight at 100 mg/kg, po after 28 days (reference value: 3.142 +/- 0.231); format: organism-based; settings: in vivo, 672 h, time 28 day
[5] = Half life in Wistar rat at 10 mg/kg, po up to 24 hrs; format: ADME, organism-based; settings: in vivo; procedure, shortened: as §1
[6] = Toxicity in female Wistar rat assessed as ratio of kidney to body weight at 100 mg/kg, po after 28 days (reference value: 0.801 +/- 0.071); format: organism-based; settings: in vivo, 672 h, time 28 day
[7] = Toxicity in male Wistar rat assessed as ratio of heart to body weight at 100 mg/kg, po after 28 days (reference value: 0.333 +/- 0.036); format: organism-based; settings: in vivo, 672 h, time 28 day
[8] = tested on: Mus musculus; test: Antidiabetic activity in po dosed db/db mouse assessed as reduction in blood glucose level administered up to 14 days pretreated for 30 mins followed by glucose-stimulation and measured up to 120 mins by OGTT method relative to control; format: functional, organism-based; settings: dose 1-50 mg/kg, time day <=14
Procedure, shortened: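 Male db/db mice dosed orally once daily for 14 days at 1 to 50 mg/kg. Oral glucose 2 g/kg given 30 min after dosing, then blood glucose followed for 0–120 min. Glucose AUC determined on day 1 and day 14; mean ± s.e.m.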

[9] = Toxicity in female Wistar rat assessed as ratio of spleen to body weight at 400 mg/kg, po after 28 days (reference value: 0.244 +/- 0.032); format: organism-based; settings: in vivo, 672 h, time 28 day
[10] = Toxicity in female Wistar rat assessed as ratio of brain to body weight at 100 mg/kg, po after 28 days (reference value: 1.1 +/- 0.078); format: organism-based; settings: in vivo, 672 h, time 28 day
[11] = Tmax in Beagle dog at 10 mg/kg, po up to 24 hrs; format: ADME, organism-based, Canis lupus familiaris; settings: in vivo; procedure, shortened: as §1
[12] = Toxicity in male Wistar rat assessed as ratio of kidney to body weight at 400 mg/kg, po after 28 days (reference value: 0.787 +/- 0.078); format: organism-based; settings: in vivo, 672 h, time 28 day
[13] = AUC(0 to infinity) in Sprague-Dawley rat at 25 mg/kg, po up to 24 hrs; format: ADME, organism-based; design: route oral, dose 25 mg/kg, time <=24; settings: in vivo
Procedure, shortened: (§2)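 Male SD rats fasted overnight, water ad libitum, fed 4 h after dosing. Single oral gavage of 25 mg/kg as a homogeneous suspension in 0.5% Tween 80 in 0.5% Na-CMC. Blood drawn into Na-heparin tubes at 0.25, 0.5, 1, 2, 4, 6, 8 and 24 h; plasma stored at -70°C. Parameters by non-compartmental analysis, with C0 taken as zero and BLQ samples set to zero.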

[14] = Toxicity in male Wistar rat assessed as ratio of brain to body weight at 400 mg/kg, po after 28 days (reference value: 0.766 +/- 0.038); format: organism-based; settings: in vivo, 672 h, time 28 day
[15] = Toxicity in male Wistar rat assessed as ALT level at 200 mg/kg, po after 28 days (reference value: 30.47 +/- 2.63 U/L); format: organism-based; settings: in vivo, 672 h, time 28 day
[16] = Toxicity in male Wistar rat assessed as ratio of spleen to body weight at 200 mg/kg, po after 28 days (reference value: 0.206 +/- 0.026); format: organism-based; settings: in vivo, 672 h, time 28 day
[17] = Toxicity in female Wistar rat assessed as ratio of heart to body weight at 400 mg/kg, po after 28 days (reference value: 0.38 +/- 0.037); format: organism-based; settings: in vivo, 672 h, time 28 day
[18] = Toxicity in female Wistar rat assessed as ratio of liver to body weight at 100 mg/kg, po after 28 days (reference value: 3.219 +/- 0.221); format: organism-based; settings: in vivo, 672 h, time 28 day
[19] = AUC(0 to t) in Sprague-Dawley rat at 25 mg/kg, po up to 24 hrs; format: ADME, organism-based; design: route oral, dose 25 mg/kg, time <=24; settings: in vivo; procedure, shortened: as §2
[20] = Toxicity in female Wistar rat assessed as ratio of brain to body weight at 200 mg/kg, po after 28 days (reference value: 1.1 +/- 0.078); format: organism-based; settings: in vivo, 672 h, time 28 day
[21] = Toxicity in female Wistar rat assessed as globulin level at 400 mg/kg, po after 28 days (reference value: 2.44 +/- 0.18 g/dl); format: organism-based; settings: in vivo, 672 h, time 28 day
[22] = Toxicity in female Wistar rat assessed as urea level at 400 mg/kg, po after 28 days (reference value: 48.09 +/- 5.3 mg/dl); format: organism-based; settings: in vivo, 672 h, time 28 day
[23] = Toxicity in male Wistar rat assessed as albumin level at 200 mg/kg, po after 28 days (reference value: 3.56 +/- 0.08 g.dl); format: organism-based; settings: in vivo, 672 h, time 28 day
[24] = Toxicity in female Wistar rat assessed as globulin level at 100 mg/kg, po after 28 days (reference value: 2.44 +/- 0.18 g/dl); format: organism-based; settings: in vivo, 672 h, time 28 day
[25] = Toxicity in male Wistar rat assessed as ALP level at 200 mg/kg, po after 28 days (reference value: 174.77 +/- 25.42 U/L); format: organism-based; settings: in vivo, 672 h, time 28 day
[26] = Toxicity in female Wistar rat assessed as ratio of spleen to body weight at 200 mg/kg, po after 28 days (reference value: 0.244 +/- 0.032); format: organism-based; settings: in vivo, 672 h, time 28 day
[27] = Elimination rate constant in Sprague-Dawley rat at 25 mg/kg, po up to 24 hrs; format: ADME, organism-based; settings: in vivo; procedure, shortened: as §2
[28] = Cmax in Sprague-Dawley rat at 25 mg/kg, po up to 24 hrs; format: ADME, organism-based; design: route oral, dose 25 mg/kg, time <=24; settings: in vivo; procedure, shortened: as §2
[29] = Cmax in Beagle dog at 10 mg/kg, po up to 24 hrs; format: ADME, organism-based, Canis lupus familiaris; design: route oral, dose 10 mg/kg, time <=24; settings: in vivo; procedure, shortened: as §1
[30] = Toxicity in male Wistar rat assessed as ratio of epididymides to body weight at 100 mg/kg, po after 28 days (reference value: 0.361 +/- 0.028); format: organism-based; settings: in vivo, 672 h, time 28 day
[31] = Toxicity in female Wistar rat assessed as ALP level at 100 mg/kg, po after 28 days (reference value: 100.14 +/- 21.98 U/L); format: organism-based; settings: in vivo, 672 h, time 28 day
[32] = tested on: Rattus norvegicus; test: Antidiabetic activity in Sprague-Dawley rat assessed as reduction in HFD-induced body weigh gain at 25 to 50 mg/kg/day, po for 28 days; format: functional, organism-based; settings: dose 25-50 mg/kg/day, time 28.0 day
Procedure, shortened: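 Male SD rats were fed high-fat diet for 12 weeks, with a normal-chow group alongside, then split into 4 treatment groups. Oral dosing at 25 or 50 mg/kg/day for 28 days in PG450/Tween 80/0.1% Na-CMC (5:5:90). Body weight recorded daily.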

[33] = Elimination rate constant in Wistar rat at 10 mg/kg, po up to 24 hrs; format: ADME, organism-based; settings: in vivo; procedure, shortened: as §1
[34] = Toxicity in female Wistar rat assessed as ratio of kidney to body weight at 400 mg/kg, po after 28 days (reference value: 0.801 +/- 0.071); format: organism-based; settings: in vivo, 672 h, time 28 day

With Cc1c(Oc2cccc(/C=C3\SC(=O)NC3=O)c2)ncnc1OC1CCN(C(=O)OC(C)(C)C)CC1 the Ratio [1] was 3.22, the AUC(0-inf) [2] was 15200 ng·h/mL and the Ratio [3] was 0.41. It also gave a Ratio [4] of 3.237, a half-life [5] of 12.3 h and a Ratio [6] of 0.875. The Ratio [7] was 0.347, the Activity [8] was “Dose-dependent effect” and the Ratio [9] was 0.228. The Ratio [10] was 1.103, the Tmax [11] was 3 h and the Ratio [12] was 0.845. It also gave an AUC(0-inf) [13] of 19700 ng·h/mL, a Ratio [14] of 0.809 and an Activity [15] of 30.15 U/L. The Ratio [16] was 0.22, the Ratio [17] was 0.367 and the Ratio [18] was 3.243. For the same compound, the AUC(0-t) at 24 h [19] was 19100 ng·h/mL, the Ratio [20] was 1.114 and the Activity [21] was 2.42 g/dL. For the same compound, the Activity [22] was 43.2 mg/dL, the Activity [23] was 3.61 g/dL and the Activity [24] was 2.39 g/dL. It also gave an Activity [25] of 164.68 U/L, a Ratio [26] of 0.242 and a k el at 24 h [27] of 9.17e-05 s⁻¹. For the same compound, the Cmax [28] was 4960 ng/mL, the Cmax [29] was 1050 ng/mL and the Ratio [30] was 0.371. The Activity [31] was 103.72 U/L, the Activity [32] was “inactive” and the k el at 24 h [33] was 1.94e-05 s⁻¹. It also gave a Ratio [34] of 0.806.
